The structures appear in SMILES notation.

The values below come from ChEMBL document CHEMBL4513216, “Probing the Open Global Health Chemical Diversity Library for Multistage-Active Starting Points for Next-Generation Antimalarials” (ACS Infect Dis, 2020).

The data set can be described thus: Toxicity liver stage against HepG2, at 10uM. In kind it is cell-based. Further details: test concentration 10 uM, cell line HepG2-A16-CD81EGFP. As to conditions: human, HepG2-A16-CD81EGFP cells; read-out: INHIBITION
In outline: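 Uninfected HepG2-A16-CD81EGFP cells, 3 × 10^3 per well, 1536-well, plated on prespotted compound at 10 μM final, parasite-free screening media added to match infected plates; puromycin 10 μM positive, DMSO 0.5% negative; run in parallel with 48 h PbLuc assay at 37 °C, 5% CO2; viability by CellTiter-Glo luminescence, normalized to controls.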
For `CCC1CN(C(=O)c2ccc(=O)[nH]n2)CCC(=O)N1Cc1ccccc1` (stereo not given), the cytotoxicity at 10 µM is 10.4%.

`CC(C)=CCN1C[C@@H]2CN(C(=O)c3cnccc3C)C[C@]2(C(=O)O)C1`: the cytotoxicity at 10 µM worked out at 2.85%.

`CCN1CC(C(=O)N2CC(Oc3ccccc3Cl)C2)CCC1=O` (stereo not given): the cytotoxicity at 10 µM was -8.62%.

`Cc1cc(N2CCN(c3ccc(=O)[nH]n3)CC2)nc(-c2ccncc2)n1`: the cytotoxicity at 10 µM was -5.19%.

`OC1(CN2CCCC2)CCCN(Cc2ccc(F)cc2Cl)C1` (stereo not given): the cytotoxicity at 10 µM was found to be 20.9%.

As for `O=C1[C@@H]2CCN(Cc3ccccn3)C[C@@H]2OCCN1c1ccccc1`, the cytotoxicity at 10 µM was -73.7%.

For `Cn1cc(C(=O)N2CCN(c3ncccn3)CC2)ccc1=O`, the cytotoxicity at 10 µM is -7.82%.

Consider `CCc1cc(C(=O)N2CCC(c3cc4ncccc4cn3)CC2)no1`, for which the cytotoxicity at 10 µM was -14.4%.

Consider `CCN(CC)c1ncc(CNC2CCc3nc(C)nn3C2)s1` (stereo not given), for which the cytotoxicity at 10 µM was 2.78%.

In the case of `Cc1nc(CN(C)C2CCN(Cc3nc4c(F)cccc4[nH]3)C2)no1` (stereo not given), the cytotoxicity at 10 µM is -4.09%.

Take `CCOC(=O)CCCNc1nc(C(C)(C)C)nc2c1cnn2C`: the cytotoxicity at 10 µM was -0.627%.

Take `COc1ncc(C(=O)N2CCC(c3nc(C)n4ccsc34)CC2)cn1`: the cytotoxicity at 10 µM was -17.4%.

As for `Cc1cc(NCCNc2ncccc2C)n2nc(C)cc2n1`, the cytotoxicity at 10 µM came to 2.41%.

For `Cn1cc(CN2CC[C@H](O)[C@@H](n3ccc(=O)[nH]c3=O)CC2)cn1`, the cytotoxicity at 10 µM was found to be 20.4%.

With `N#Cc1cccc(N2CCC(CO)(CCCc3ccccc3)CC2)n1`, the cytotoxicity at 10 µM was -45.7%.

Take `CN(C)CCN(Cc1ccco1)C(=O)Cc1cn2ccsc2n1`: the cytotoxicity at 10 µM is 5.92%.

Consider `O=C(c1ccco1)N1CCc2c(COCC3CC3)cncc2C1`, for which the cytotoxicity at 10 µM was -71.3%.

In the case of `O=C(CCc1nc(-c2ccccn2)no1)N1CCCC1c1ccsc1` (stereo not given), the cytotoxicity at 10 µM is -14.6%.

As for `CCn1nc(NC(=O)Cn2ccc(C(C)=O)n2)c2ccccc21`, the cytotoxicity at 10 µM is 12.8%.

As for `C1CN(CC2CCOCC2)Cc2c(COCC3CC3)nnn2C1`, the cytotoxicity at 10 µM is -130%.

`Cc1ccoc1C(=O)N1CCCC(c2cc(C(F)(F)F)[nH]n2)C1` (stereo not given): the cytotoxicity at 10 µM worked out at 2.4%.

Take `O=C(O)c1ccc(C2CCCN(C(=O)c3ccc[nH]3)C2)cc1` (stereo not given): the cytotoxicity at 10 µM was -10.5%.

In the case of `COc1ccc(CC(=O)NC2(C#N)CCOCC2)c(Cl)c1`, the cytotoxicity at 10 µM was -6.48%.

Consider `Cc1ncccc1Oc1ncnc(N2CCC(O)(CO)CC2)c1C`, for which the cytotoxicity at 10 µM was -2.4%.

As for `Cc1ccccc1C1(C(=O)NCCN2CCC(C)CC2)CCOCC1`, the cytotoxicity at 10 µM is 3.57%.

Regarding `CC(C(=O)N1CCOCC1)S(=O)(=O)Cc1nc(C(C)(C)C)no1` (stereo not given), the cytotoxicity at 10 µM was -3.82%.

Take `COc1ccc(C)cc1CC(=O)NC1(C#N)CCOCC1`: the cytotoxicity at 10 µM was determined as 6.18%.

In the case of `Cc1nc(NC(=O)CN2CCOC(Cn3cccn3)C2)sc1C` (stereo not given), the cytotoxicity at 10 µM was -8.27%.

As to `CC(C)(C)c1n[nH]c(C2CN(C(=O)Cn3ccccc3=O)CCO2)n1` (stereo not given), the cytotoxicity at 10 µM was -1.22%.

On to `COc1cccc(CN2CCC(CO)(Cc3ccc(Cl)cc3)CC2)c1O`, for which the cytotoxicity at 10 µM was -133%.

In the case of `Cn1cc(C(=O)N[C@H]2CN(Cc3nccs3)[C@@H]3CCCO[C@H]23)cn1`, the cytotoxicity at 10 µM was 0.893%.

On to `Cn1c(CN2CCOCC2)nnc1C1CCCN(CC(N)=O)C1` (stereo not given), for which the cytotoxicity at 10 µM is 5.23%.

As to `O=C(CCC(=O)N1CCC(Oc2ncccc2Br)CC1)c1ccccc1`, the cytotoxicity at 10 µM came out at 30.4%.

In the case of `Cc1ccc(-c2nnc(CN3CCOC(Cn4cncn4)C3)o2)cc1` (stereo not given), the cytotoxicity at 10 µM was -10.2%.

In the case of `CC(C)c1nc(CN(C)C(=O)C(O)c2ccc(Cl)cc2)cs1` (stereo not given), the cytotoxicity at 10 µM is -150%.

On to `O=C(NCC(O)c1ccsc1)Nc1cccs1` (stereo not given), for which the cytotoxicity at 10 µM is -8.29%.

Regarding `Cc1cnn(CC2CCCN2c2nn3cc(C)nc3s2)c1` (stereo not given), the cytotoxicity at 10 µM was -2.84%.

In the case of `CNC(=O)c1cc2c(nc1NC(C)C)CCNCC2`, the cytotoxicity at 10 µM was determined as 0.102%.

For the compound `O=C(Nc1ccc(-n2cccn2)cc1)N1CCC(O)C1` (stereo not given), the cytotoxicity at 10 µM is 19.9%.

As to `CCN(CC)C(CNC(=O)c1cccnc1-n1cncn1)c1ccsc1` (stereo not given), the cytotoxicity at 10 µM is -146%.

Regarding `OCCC1CN(c2ncnc3[nH]cnc23)CCN1Cc1ccccc1F` (stereo not given), the cytotoxicity at 10 µM turned out to be 17%.

`COCCS(=O)(=O)N1CCN(c2cccc(O)c2)CC1`: the cytotoxicity at 10 µM stood at 5.33%.

With `Cc1cc2c(N3CCC(N(C)Cc4nccs4)CC3)ncnc2s1`, the cytotoxicity at 10 µM is 45%.

`CC(C)N1C(=O)CO[C@H]2CCN(C(=O)c3ccc4c(c3)CCC4)CC[C@@H]21`: the cytotoxicity at 10 µM came out at 3.79%.

On to `Cc1occc1C(=O)N1CCCN(Cc2nccn2C)CC1`, for which the cytotoxicity at 10 µM is -1.56%.

In the case of `Cc1nc(C(NC(=O)c2cc(C(C)C)[nH]n2)c2ccccc2)n[nH]1` (stereo not given), the cytotoxicity at 10 µM worked out at 11.6%.

On to `Cc1nnc(N2C[C@H](Oc3ccccn3)[C@H]3OCCC[C@H]32)s1`, for which the cytotoxicity at 10 µM came out at 10.7%.

For `Cc1nc(CC(=O)N2CCCN(c3ccc(F)cc3)CC2)cs1`, the cytotoxicity at 10 µM was determined as 3.35%.

As for `CCC(C)N(Cc1cc(C)n[nH]1)Cc1ccccc1Cl` (stereo not given), the cytotoxicity at 10 µM stood at 6.65%.

`Cc1cccc(CN2CCc3[nH]nc(C(=O)N(C)C)c3C2)n1`: the cytotoxicity at 10 µM is -0.596%.

On to `O=C(CNc1cc2c(cc1Cl)OCCO2)NCC(F)(F)F`, for which the cytotoxicity at 10 µM was determined as 0.49%.

As to `O=S1(=O)CCC(n2cc(C3=CCN(CCc4ccccc4)CC3)cn2)C1` (stereo not given), the cytotoxicity at 10 µM is -2.64%.

In the case of `CCOC(=O)CCn1cnc2onc(-c3cc(OC)ccc3Cl)c2c1=O`, the cytotoxicity at 10 µM is -19%.

For the compound `O=c1c2cn[nH]c2nc(SCCN2CCCC2)n1-c1ccccc1`, the cytotoxicity at 10 µM was -2.03%.

With `COc1cccc(CNC(=O)CCC2=Nc3ccccc3S(=O)(=O)N2)c1`, the cytotoxicity at 10 µM came to 4.19%.

Consider `CC1CCC(O)(Cn2ncnc2-c2cccc(C#N)c2)CC1` (stereo not given), for which the cytotoxicity at 10 µM turned out to be 0.775%.

In the case of `CC(=O)N1CCC(C)(c2nc(C)no2)CC1`, the cytotoxicity at 10 µM was -1.55%.

Take `COc1cccc(S(=O)(=O)N2CCN(C)[C@@H]3CS(=O)(=O)C[C@@H]32)c1`: the cytotoxicity at 10 µM is -9.6%.

With `c1ccc(CCN2CCN(c3ncnc4[nH]ccc34)CC2)cc1`, the cytotoxicity at 10 µM was 5.09%.

Regarding `CCCSCC(=O)N1CCCC(c2nccn2Cc2ccncc2)C1` (stereo not given), the cytotoxicity at 10 µM is 4.69%.

For the compound `c1ccc(CCCN2CC[C@H](c3nnc(-c4cccnc4)o3)C2)cc1`, the cytotoxicity at 10 µM was -6.1%.

On to `Cc1ccc(N2CCCC(N(C)Cc3cc(C)on3)C2)nn1` (stereo not given), for which the cytotoxicity at 10 µM was found to be 17.5%.

For `Cn1cc(CN2CCO[C@H]3C(Cn4cccn4)CC[C@@H]32)cn1` (stereo not given in full), the cytotoxicity at 10 µM is -3.12%.

Take `CC1(CNC(=O)NCc2ccsc2)CCCS1` (stereo not given): the cytotoxicity at 10 µM came out at 1.82%.

Take `c1cnc(N2CC3(CCN(CC4CCOC4)CC3)c3ccccc32)nc1` (stereo not given): the cytotoxicity at 10 µM was -6.78%.

With `Cc1c(CN2CCC(C(=O)O)(n3cccn3)CC2)oc2ccccc12`, the cytotoxicity at 10 µM was -2.67%.

`CCn1ncc2c1CN(C(=O)Cc1ccccn1)CC2COC` (stereo not given): the cytotoxicity at 10 µM is -70.7%.

Turning to `NS(=O)(=O)CCN1CCN(c2cc(F)ccc2F)CC1`, the cytotoxicity at 10 µM is -14.4%.

In the case of `COc1ccc(CN(Cc2cn(C)nc2C)CC2CCCO2)c(OC)c1` (stereo not given), the cytotoxicity at 10 µM was -7.3%.

`CC(C)N1CCC(c2cc(C(F)(F)F)n3ccnc3n2)CC1`: the cytotoxicity at 10 µM was -16.2%.

Consider `Cc1ccc(N2CC[C@H]3C[C@H](C(=O)NCc4ccco4)O[C@H]3C2)nn1`, for which the cytotoxicity at 10 µM was -3.03%.

For `COc1nn(C)c2c1CCCN(C(=O)c1cnccn1)C2`, the cytotoxicity at 10 µM was -84.3%.

Turning to `O=C(C1=CCCC1)N1C[C@H](Oc2cccnc2)[C@H]2OCCC[C@H]21`, the cytotoxicity at 10 µM is -8.42%.

`COc1nn(C)cc1-c1nnc(SCc2cccnc2)n1C`: the cytotoxicity at 10 µM is -2.06%.

Turning to `O=C(NCC1CCC2(CCNCC2)CO1)c1cnccn1` (stereo not given), the cytotoxicity at 10 µM is 9.51%.

As for `O=C(NCc1cscn1)NC1CCN(c2ncccc2Cl)C1` (stereo not given), the cytotoxicity at 10 µM was -1.24%.

For the compound `O=C(Cn1cncn1)NCC1CCN(Cc2ccccc2Cl)CC1`, the cytotoxicity at 10 µM was -3.84%.

Consider `CCn1c(C2CCCNC2)nn(Cc2ccc(C(=O)NC)o2)c1=O` (stereo not given), for which the cytotoxicity at 10 µM came to 8.25%.

On to `Cc1cc(C(=O)N2CCn3cc(CN4CCN(C)CC4)nc3C2)no1`, for which the cytotoxicity at 10 µM is -74.7%.

With `CS(=O)(=O)Nc1ccn(Cc2ccc(Br)cc2)n1`, the cytotoxicity at 10 µM was 10.9%.

Consider `CS(=O)(=O)c1snnc1C1CCCN(Cc2ccncc2)C1` (stereo not given), for which the cytotoxicity at 10 µM is -11.5%.

With `CN(Cc1ccc(-n2cncn2)cc1)Cc1ncc[nH]1`, the cytotoxicity at 10 µM was 4.67%.

In the case of `Cc1ccc(CC(=O)N2Cc3nccn3CC(CN(C)C)C2)cc1` (stereo not given), the cytotoxicity at 10 µM is -9.58%.

In the case of `CC(C)NC(=O)N1CCN(S(C)(=O)=O)CC2(CNC(=O)C2)C1` (stereo not given), the cytotoxicity at 10 µM amounted to 8.71%.

Regarding `Cc1nc(C)n(CC2CCCN(Cc3cc(C#N)ccc3F)C2)n1` (stereo not given), the cytotoxicity at 10 µM is -18.3%.

For the compound `c1ccc2c(c1)CC(Cc1cc(N3CCCC3)cnn1)CO2` (stereo not given), the cytotoxicity at 10 µM is -6.03%.

Turning to `O=C(CCN1CCCC(CO)(CC2CC2)C1)NC1CCCCC1` (stereo not given), the cytotoxicity at 10 µM turned out to be 1.91%.

Consider `O=c1c2cccc(C(F)(F)F)c2ncn1CCN1CCNCC1`, for which the cytotoxicity at 10 µM is -3.21%.

`CN1CCN(Cn2nc(-c3cccs3)ccc2=O)CC1`: the cytotoxicity at 10 µM worked out at 2.63%.

As for `COCCNC(=O)c1cc2c(nc1O)CC(c1cccs1)CC2=O` (stereo not given), the cytotoxicity at 10 µM worked out at 11.9%.

On to `O=C(C1CCC1)N1C[C@@H]2CN(c3ccccc3)C(=O)[C@@H]2C1`, for which the cytotoxicity at 10 µM worked out at 1.05%.

With `COc1cccc(S(=O)(=O)NC(=O)COc2c(C)cccc2C)c1`, the cytotoxicity at 10 µM was -5.84%.

Regarding `Cc1[nH]c(-c2ccccc2)nc1C(=O)N1CCC2(CCCO2)CC1`, the cytotoxicity at 10 µM is 2.8%.

In the case of `Cc1cnn(CCNCc2ccccc2F)c1`, the cytotoxicity at 10 µM was -9.54%.

`O=C(NC1(C(=O)NCC2CC2)CCCC1)C1Cc2cc(F)ccc2O1` (stereo not given): the cytotoxicity at 10 µM was 8%.
